Source: ChEMBL document CHEMBL4813940, “Design, synthesis and biological evaluation of novel benzoxaborole derivatives as potent PDE4 inhibitors for topical treatment of atopic dermatitis” (Eur J Med Chem, 2021)

Experiments:
[1] = molecular target: T1, 3',5'-cyclic-AMP phosphodiesterase 4B (Homo sapiens, UniProt Q07343); test: Inhibition of PDE4B (unknown origin) assessed as hydrolysis of [3H]-cGMP into [3H]-GMP incubated for 30 mins by scintillation of proximity assay; conditions: in the assay text read “[3H]-cAMP into [3H]-AMP” for “[3H]-cGMP into [3H]-GMP”
T1 sequence (Q07343 whole entry): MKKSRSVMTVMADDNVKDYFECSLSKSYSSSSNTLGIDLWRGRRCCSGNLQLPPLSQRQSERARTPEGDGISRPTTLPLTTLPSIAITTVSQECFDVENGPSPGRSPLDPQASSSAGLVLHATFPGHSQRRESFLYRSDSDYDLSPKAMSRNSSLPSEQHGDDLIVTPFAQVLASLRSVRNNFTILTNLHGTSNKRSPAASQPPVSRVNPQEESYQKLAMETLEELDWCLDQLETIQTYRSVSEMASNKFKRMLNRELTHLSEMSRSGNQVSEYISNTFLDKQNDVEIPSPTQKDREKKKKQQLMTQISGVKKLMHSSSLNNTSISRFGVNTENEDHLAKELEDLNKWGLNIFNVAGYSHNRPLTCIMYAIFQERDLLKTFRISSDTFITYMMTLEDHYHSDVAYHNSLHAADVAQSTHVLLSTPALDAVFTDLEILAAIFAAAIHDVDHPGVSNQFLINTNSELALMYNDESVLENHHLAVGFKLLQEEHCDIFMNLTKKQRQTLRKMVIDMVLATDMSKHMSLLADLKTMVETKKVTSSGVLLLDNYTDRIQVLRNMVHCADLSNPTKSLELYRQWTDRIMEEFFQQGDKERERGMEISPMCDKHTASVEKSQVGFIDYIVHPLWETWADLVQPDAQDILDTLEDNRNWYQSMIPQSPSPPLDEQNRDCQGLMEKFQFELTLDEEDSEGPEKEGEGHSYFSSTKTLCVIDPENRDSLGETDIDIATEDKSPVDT
Method in brief: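 Scintillation proximity assay of [3H]-cAMP or [3H]-cGMP hydrolysis to [3H]-AMP or [3H]-GMP. Enzyme was diluted to 1–2 nM in 50 mM Tris pH 7.5, 8.3 mM MgCl2 and 1.7 mM EGTA. Reaction was started by adding enzyme, test solution and radiolabelled substrate, then incubated at 30 °C for 30 min and stopped with SPA beads. Run in duplicate.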

Mus musculus = test: Antiinflammatory activity against PMA-induced ICR mouse ear oedema model assessed as reduction in ear swelling at 1 mg/ear topically administered and measured after 4 hrs; format: functional
Method in brief: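 Male ICR mice, 8 weeks old. The sample was applied topically to the right ear at 1.0 mg/ear in ethanol before PMA. After 4 h the mice were killed by cervical dislocation and both ears were measured with a micrometer. Oedema was the thickness difference between the ears; inhibition was the percent reduction versus the model group.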

[2] = molecular target: T1, 3',5'-cyclic-AMP phosphodiesterase 4B; test: Inhibition of PDE4B (unknown origin) assessed as hydrolysis of [3H]-cAMP into [3H]-AMP incubated for 30 mins by scintillation of proximity assay

Row | Compound | IC50 [1] | IC50 [2] | inhibition (INH) (Mus musculus)
1 | CC1(C)CC(=O)c2ccc(Oc3ccc4c(c3)COB4O)cc2O1 | 65.5 nM |  | 
2 | O=c1ccoc2cc(Oc3ccc4c(c3)COB4O)ccc12 | 18.9 nM |  | 
3 | O=C(O)c1cccc2nc(Oc3ccc4c(c3)COB4O)ccc12 | 124 nM |  | 45.76%
4 | CC(=O)c1cccc2nc(Oc3ccc4c(c3)COB4O)ccc12 |  | 3.05 nM | 39.56%

Continued, in another order:

Row | IC50 [1] | IC50 [2] | Compound | inhibition (INH) (Mus musculus)
5 | 21.9 nM |  | COC(=O)c1cccc2cc(Oc3ccc4c(c3)COB4O)ccc12 | 
6 | 46.2 nM |  | COC(=O)c1cnn2ccc(Oc3ccc4c(c3)COB4O)nc12 | 
7 | 6.44 nM |  | COC(=O)c1cccc2nc(Oc3ccc4c(c3)COB4O)ccc12 | 55.62%
8 | 8.25 nM |  | COC(=O)c1cc(Oc2ccc3c(c2)COB3O)nc2ccccc12 | 30.6%
